# Screening results deposited in PubChem BioAssay by several laboratories.
# Rpn11 inh: Rpn11 (PSMD14) deubiquitinase inhibitors, primary screen, biochemical, fluorescence polarization, uHTS; 26S proteasome non-ATPase regulatory subunit 14 (Homo sapiens), O00487; human 26S proteasome, Ub4-pepOG fluorescence polarization; 20S core pre-blocked with epoxomicin; inhibition, % at 20 µM; actives 0.59% (n = 360,000); AID 588493, 2011;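 active means inhibition at 20 µM, scaled to each plate's controls, above about 33%, limit read from the data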
# HNF4A DNA FP: change in binding of human HNF4A to DNA, primary screen, biochemical, fluorescence polarization, FITC-DNA; 1 h; activity change, % at 10 µM; actives 0.3% (n = 360,000); in the data active means activity change above about 30%, passing the limit was not always enough
# Target sequence (P41235 whole entry, looked up): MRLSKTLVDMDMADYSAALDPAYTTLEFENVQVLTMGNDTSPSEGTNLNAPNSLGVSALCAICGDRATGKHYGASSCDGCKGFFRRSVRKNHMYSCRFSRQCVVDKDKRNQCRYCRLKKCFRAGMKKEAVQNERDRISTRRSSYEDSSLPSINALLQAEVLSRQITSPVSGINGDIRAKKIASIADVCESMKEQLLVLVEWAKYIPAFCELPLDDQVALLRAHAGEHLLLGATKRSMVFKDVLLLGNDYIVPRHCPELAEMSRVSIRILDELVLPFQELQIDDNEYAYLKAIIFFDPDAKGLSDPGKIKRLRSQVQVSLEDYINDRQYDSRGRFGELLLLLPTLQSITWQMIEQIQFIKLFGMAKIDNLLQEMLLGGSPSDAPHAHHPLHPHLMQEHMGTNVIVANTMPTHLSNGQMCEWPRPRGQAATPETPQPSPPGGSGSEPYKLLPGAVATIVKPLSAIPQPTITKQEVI
# TPT1 inh: Candida albicans TPT1 enzyme inhibitors, primary screen, biochemical, fluorescence polarization. recombinant caTPT1, FP RNA substrate dephosphorylation. inhibition, % at 5 µM. actives 0.81% (n = 300,000);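 active means inhibition above the mean of all tested compounds plus 3 SD, set per screening campaign, cut at about 24% in these data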;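 further: plate controls were DMSO alone for no effect and ferristatin control at 100 nM for full effect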
# CSN deneddyl inh: inhibitors of CSN-mediated cullin deneddylation, primary screen, biochemical, fluorescence polarization, uHTS | COP9 signalosome complex subunit 5 (Homo sapiens), Q92905 | Purified CSN, SCF-Nedd8-OG deneddylation | inhibition, % at 12.5 µM | actives 0.38% (n = 360,000) | AID 651999, 2013;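 active means pattern-corrected inhibition above about 35%, with an unprinted fluorescence ratio check between 0.5 and 1.5, limit read from the data, passing the limit was not always enough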;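 further: 0% = enzyme with substrate and 100% = substrate without enzyme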
#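 Assay system: Purified human Csn5 enzyme expressed in HEK293T cells | Amount: Enzyme 0.24 nM | Measured by: Fluorescence polarization readout | Medium: Tris/NaCl/DTT buffer, pH 7.5 | Compound dosing: One concentration, 12.5 µM, 0.25% DMSO | Times: 90 min incubation of compound, enzyme and substrate at room temperature | Control set: no-enzyme wells high, enzyme-with-substrate wells low | Read-out: % inhibition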
# ATG4B inh: ATG4B protease inhibitors, primary screen, biochemical, fluorescence, uHTS; Cysteine protease ATG4B (Homo sapiens), Q9Y4P1; actives 0.51% (n = 340,000); ATG4B cleavage of LC3-PLA2, NBD-HPC fluorescence, 1 h; inhibition, % at 8.33 µM; AID 504462, 2011; in the data active means inhibition above about 40%
# SENP1 inh: human SENP1 catalytic domain inhibitors, primary screen, biochemical, FRET, uHTS; recombinant SENP1 catalytic domain, CyPet-SUMO1-YPet FRET cleavage; inhibition, % at 10 µM; actives 0.21% (n = 360,000); AID 624204, 2012;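 active means inhibition at least 30% at 10 µM, raw YFP signal under a set limit, fluorescence ratio 0.5 to 1.5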;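 further: 0% = enzyme with DMSO and 100% = no enzyme wells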
#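 Material – human SENP1 catalytic domain · Input – SENP1 enzyme, 20 pM final · Compound dosing – single concentration of 10 µM compound, 0.5% DMSO final · Timing – enzyme reaction for 50 min at room temperature, dark · Measured by – FRET fluorescence in CFP and YFP emission channels · Control set – no-enzyme wells low, DMSO-plus-enzyme wells high control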
# SENP1 inh conf: human SENP1 catalytic domain inhibitors, confirmation, biochemical, FRET endpoint, single concentration; shares compounds with SENP1 inh; recombinant SENP1, CyPet-SUMO1-YPet FRET cleavage; inhibition, % at 10 µM; actives 34% (n = 520); AID 651678, 2012; in the data active means inhibition mostly above about 35%, no sharp cut-off; inactive means mostly below about 32%;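 further: 0% = enzyme with DMSO and 100% = no enzyme control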
# SENP1 kin conf: human SENP1 catalytic domain inhibitors, confirmation, biochemical, kinetic FRET, single concentration | shares compounds with SENP1 inh | recombinant SENP1, CyPet-SUMO1-YPet FRET kinetic cleavage | inhibition, % at 10 µM | actives 26% (n = 520) | AID 651690, 2012; in the data active means inhibition mostly above about 32%, no sharp cut-off; inactive means mostly below about 29%;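 further: 0% = DMSO with enzyme and 100% = no enzyme substrate only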
# The depositor's hits bear a star; . = no result given. The list is not random: actives were taken first. Their share in the collection is about 2%.
SMILES,Rpn11 inh,HNF4A DNA FP,TPT1 inh,CSN deneddyl inh,ATG4B inh,SENP1 inh,SENP1 inh conf,SENP1 kin conf
CCCN(CCC)C(=O)Cn1c(=O)c2sccc2n2c(=S)sc(-c3ccccc3)c12,.,155,1,20,13,66*,47*,30
CN1CCCN(S(=O)(=O)c2ccccc2)c2nc3ccccc3nc21,10,3,.,12,-6,-43,.,.
Cc1ccc(CN2CCC[C@]3(N[C@H](c4ccc(C)cc4)[C@@H]4C(=O)N(Cc5ccccc5)C(=O)[C@@H]43)C2=O)cc1,-17,-1,.,-1,.,2,.,.
N#Cc1c(C(F)(F)F)cc(-c2ccccc2)nc1SCCN1CCOCC1,1,2,-1,-1,-10,33*,12,9
CC(=O)Oc1ccc(Cl)cc1/C=C/c1ccc2ccccc2n1,9,0,1,1,-7,34*,38*,16
O=C(c1ccc2c(c1)OCCO2)N1CCN(c2ncc(C(F)(F)F)cc2Cl)CC1,7,5,-3,0,6,3,.,.
COc1ccc(-c2c(O)c(C#N)c(-c3ccccc3)n(-c3ccc(OC)cc3)c2=O)cc1,6,1,1,1,-1,78*,2,5
Cc1ccccc1NC(=O)CSc1nnc2ccc(-c3cccnc3)nn12,-7,0,2,-1,0,-1,.,.
Cc1nc2c(C)cccn2c(=O)c1NC(=O)c1cccc2ccccc12,-1,-1,0,-2,3,0,.,.
COc1ccc(C(=O)N2CCN(c3cccc(Cl)c3)CC2)cc1,0,1,-4,5,-2,2,.,.
CCn1c(/C=C/c2cc(Br)ccc2O)nc2ccccc2c1=O,-5,-1,6,1,2,78*,36*,33
O=[N+]([O-])c1nn(-c2ccc3c(c2)OCCO3)n(O)c1=NCc1ccc(F)cc1Cl,28,4,-26,5,-1,62*,2,9
NNC(=O)c1cc(-c2ccc(N)cc2)nc2ccc(Br)cc12,11,-6,4,5,0,49*,26,23
COc1cc([N+](=O)[O-])cc(/C=N/NC(=O)Cn2nccc2C)c1O,13,-5,-2,0,-1,2,.,.
CSc1ccc(CN2CCC(CO)(CCOc3ccccc3)CC2)cc1,-11,2,-2,4,-3,0,.,.
CN(C)c1cccc2c(S(=O)(=O)N3CCOCC3)cccc12,-8,0,-6,12,-7,41*,10,11
O=C(NCC1CCCO1)c1cccc2c1C(=O)c1ccc(N3CCC(Cc4ccccc4)CC3)cc1S2(=O)=O (stereo not given),-47,62,.,10,-16,-23,.,.
Cc1ccccc1-n1cc(C(=O)c2cc(Cl)ccc2O)cc(C#N)c1=O,15,1,10,-7,-6,43*,35,24
O=c1[nH]cc(S(=O)(=O)N2CCN(c3ccccc3F)CC2)c(=O)[nH]1,-4,0,.,0,.,0,.,.
O=C1/C(=C/c2ccccc2O)SC(=S)N1Cc1cccnc1,24,4,2,9,-2,11,.,.
Cc1cccc(NC(=O)Nc2ccc3c(c2)CCC3)c1,-2,4,-3,-2,5,-1,.,.
Cn1cc(S(=O)(=O)NC[C@H]2O[C@@H](n3ccc(=O)[nH]c3=O)[C@H](O)[C@@H]2O)cn1,2,1,.,1,-8,-1,.,.
C=CC[C@H](CC(=O)OC(C)(C)C)C(=O)OC[C@@H]1CCCN1C(=O)[C@H](CC=C)CC(=O)N[C@H](CO)Cc1ccccc1,-1,0,.,2,2,-1,.,.
COc1cc(/C=C(\C#N)c2nc3ccc(C)cc3[nH]2)c([N+](=O)[O-])cc1OC,3,0,9,3,-17,7,.,.
Cc1cccc(C)c1NC(=O)C1(C)CSCC(=O)N1CC(C)C (stereo not given),.,2,.,-1,.,5,.,.
SMILES,Rpn11 inh,HNF4A DNA FP,TPT1 inh,CSN deneddyl inh,ATG4B inh,SENP1 inh,SENP1 inh conf,SENP1 kin conf
O=C1CSC(=S)N1N=Cc1ccc(OCc2ccccc2)cc1,21,3,.,3,.,0,.,.
COc1cccc2c1-c1c(O)cccc1C2=O,-3,-2,5,2,-5,31*,42*,26
COC(=O)CCCn1cc(CN2CC(N3CCN(C)CC3)CS2(=O)=O)nn1 (stereo not given),.,3,.,-2,.,-3,.,.
NC(=O)C1CCN(C(=O)CCn2c(=O)oc3ccccc32)CC1,.,8,.,14,-1,33*,4,-4
O=C(Cc1ccc2c(c1)OCCO2)Nc1cc(Cl)ccc1N1CCOCC1,-1,-1,.,4,-5,-2,.,.
Nc1ccccc1C#Cc1ccc([N+](=O)[O-])cc1,-4,1,5,2,-2,33*,18,17
CC(=O)Oc1ccc(/C=C2/SC(=S)N(Cc3ccccc3)C2=O)cc1,35,50*,10,13,9,74*,6,8
CN(C)c1ccc(/C=N/OC(=O)Nc2ccccc2)cc1,-6,-1,5,3,-10,1,.,.
COCCNC(=O)c1cccc2c1C(=O)c1ccc(N3CCOCC3)cc1S2(=O)=O,31,16,.,8,-3,73*,58*,40*
Nc1cc([N+](=O)[O-])ccc1Nc1ccccc1,6,9,10,8,-3,56*,39*,15
O=C1C(Cl)=C(N2CCCC2)C(=O)N1c1ccc(F)cc1,10,-2,3,2,5,35*,11,10
